The values that follow come from ChEMBL document CHEMBL1649483, “Molecular analysis of the gyrA and gyrB quinolone resistance-determining regions of fluoroquinolone-resistant Clostridium difficile mutants selected in vitro” (2009).

Common to all, as to assay type: functional
Assay [1] relates to Clostridioides difficile. Kind of assay: Antimicrobial activity against Clostridium difficile 630h harboring GyrB […] mutant gene selected after 8 ug/ml of moxifloxacin by Etest method. The essentials: (§1)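 Stable in vitro-selected mutant tested for gatifloxacin susceptibility by Etest, per the manufacturer's instructions, with an 8 μg/ml breakpoint. For selection, the parent was grown in antibiotic-free brain heart infusion (BHI) for 24 h at 35°C under anaerobic conditions. […] Later steps used double the MIC. Stability was confirmed by three subcultures.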

Assay [2] has as its system Clostridioides difficile. Kind of assay: Antimicrobial activity against Clostridium difficile 630B selected after 4 ug/ml of levofloxacin by Etest method. The essentials:
as §1

Assay [3] relates to Clostridioides difficile. The assay is described as follows: Antimicrobial activity against Clostridium difficile A422d selected after 4 ug/ml of moxifloxacin by Etest method. The essentials: as §1
Assay [4] deals with Clostridioides difficile. Kind of assay: Antimicrobial activity against Clostridium difficile CD5C harboring GyrB Ser416Ala mutant gene selected after 4 ug/ml of levofloxacin by Etest method.
For assay [5], the system named is Clostridioides difficile. The assay is described as follows: Antimicrobial activity against Clostridium difficile CD5e harboring GyrB Ser416Ala mutant gene selected after 4 ug/ml of moxifloxacin by Etest method.
The test system of assay [6] is Clostridioides difficile. The assay is described as follows: Antimicrobial activity against Clostridium difficile C253A selected after 4 ug/ml of levofloxacin by Etest method. The essentials: as §1
Assay [7] relates to Clostridioides difficile. The assay is described as follows: Antimicrobial activity against Clostridium difficile CD5F harboring GyrB Ser416Ala mutant gene selected after 8 ug/ml of levofloxacin by Etest method.
In assay [8] the test system is Clostridioides difficile. The assay is described as follows: Antimicrobial activity against Clostridium difficile 630f selected after 4 ug/ml of moxifloxacin by Etest method. Put shortly:
as §1

For assay [9], the system named is Clostridioides difficile. The assay is described as follows: Antimicrobial activity against Clostridium difficile BI2C selected after 4 ug/ml of levofloxacin by Etest method. The essentials: as §1
Assay [10] concerns Clostridioides difficile. Kind of assay: Antimicrobial activity against Clostridium difficile CD5i harboring GyrA Ala92Glu and GyrB Ser416Ala mutant genes selected after 8 ug/ml of moxifloxacin by Etest method.
Assay [11] deals with Clostridioides difficile. Kind of assay: Antimicrobial activity against Clostridium difficile 630 expressing tcdA and tcdB gene by Etest method. Put shortly: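 Parent clinical or nontoxigenic isolate tested for gatifloxacin susceptibility by Etest, run per the manufacturer's instructions; a fluoroquinolone breakpoint of 8 μg/ml was applied.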
The test system of assay [12] is Clostridioides difficile. The assay is described as follows: Antimicrobial activity against Clostridium difficile A422h harboring GyrA Asp81Asn mutant gene selected after 8 ug/ml of moxifloxacin by Etest method. The essentials:
as §1

The test system of assay [13] is Clostridioides difficile. Kind of assay: Antimicrobial activity against Clostridium difficile C253g harboring GyrA Ala118Ser mutant gene selected after 8 ug/ml of moxifloxacin by Etest method.
Assay [14] has as its system Clostridioides difficile. Kind of assay: Antimicrobial activity against Clostridium difficile 630A selected after 4 ug/ml of levofloxacin by Etest method. The essentials:
as §1

The subject of assay [15] is Clostridioides difficile. Kind of assay: Antimicrobial activity against Clostridium difficile 630b selected after 2 ug/ml of moxifloxacin by Etest method. The essentials: as §1
In assay [16] the test system is Clostridioides difficile. Kind of assay: Antimicrobial activity against Clostridium difficile C253E selected after 8 ug/ml of levofloxacin by Etest method.
Assay [17] has as its system Clostridioides difficile. The assay is described as follows: Antimicrobial activity against Clostridium difficile A422c selected after 2 ug/ml of moxifloxacin by Etest method. Put shortly:
as §1

The subject of assay [18] is Clostridioides difficile. Kind of assay: Antimicrobial activity against Clostridium difficile 630i harboring GyrB […] mutant gene selected after 8 ug/ml of moxifloxacin by Etest method. Put shortly:
as §1

Assay [19] concerns Clostridioides difficile. Kind of assay: Antimicrobial activity against Clostridium difficile A422e selected after 4 ug/ml of moxifloxacin by Etest method. The essentials: as §1
Assay [20] relates to Clostridioides difficile. The assay is described as follows: Antimicrobial activity against Clostridium difficile C253a selected after 2 ug/ml of moxifloxacin by Etest method.
Assay [21] has as its system Clostridioides difficile. The assay is described as follows: Antimicrobial activity against Clostridium difficile BI2D harboring GyrB Glu466Lys mutant gene selected after 8 ug/ml of levofloxacin by Etest method. The essentials: as §1
In assay [22] the test system is Clostridioides difficile. Kind of assay: Antimicrobial activity against Clostridium difficile BI2E harboring GyrB Glu466Lys mutant gene selected after 8 ug/ml of levofloxacin by Etest method. The essentials: as §1
In assay [23] the test system is Clostridioides difficile. Kind of assay: Antimicrobial activity against Clostridium difficile 630E harboring GyrA Ala118Val mutant gene selected after 8 ug/ml of levofloxacin by Etest method. The essentials:
as §1

The test system of assay [24] is Clostridioides difficile. The assay is described as follows: Antimicrobial activity against Clostridium difficile BI2d harboring GyrB Arg447Lys and Asp426Asn mutant gene selected after 32 ug/ml of moxifloxacin by agar dilution method. (In agar dilution, organisms are placed on agar that contains the substance at set levels.)
Assay [25] concerns Clostridioides difficile. Kind of assay: Antimicrobial activity against Clostridium difficile BI2a harboring GyrB Arg447Lys mutant gene selected after 2 ug/ml of moxifloxacin by agar dilution method.
The test system of assay [26] is Clostridioides difficile. The assay is described as follows: Antimicrobial activity against Clostridium difficile A422H harboring GyrA Thr82Ile and GyrB Leu451Phe mutant genes selected after 8 ug/ml of levofloxacin by agar dilution method.
In assay [27] the test system is Clostridioides difficile. The assay is described as follows: Antimicrobial activity against Clostridium difficile 630B selected after 4 ug/ml of levofloxacin by agar dilution method.
Assay [28] relates to Clostridioides difficile. The assay is described as follows: Antimicrobial activity against Clostridium difficile 630d selected after 4 ug/ml of moxifloxacin by agar dilution method.
Assay [29] relates to Clostridioides difficile. The assay is described as follows: Antimicrobial activity against Clostridium difficile A422I harboring GyrA Thr82Ile and GyrB Leu451Phe mutant genes selected after 8 ug/ml of levofloxacin by agar dilution method.
Assay [30] relates to Clostridioides difficile. The assay is described as follows: Antimicrobial activity against Clostridium difficile 630i harboring GyrB […] mutant gene selected after 8 ug/ml of moxifloxacin by agar dilution method.
Assay [31] deals with Clostridioides difficile. Kind of assay: Antimicrobial activity against Clostridium difficile A422B selected after 4 ug/ml of levofloxacin by agar dilution method.
The test system of assay [32] is Clostridioides difficile. The assay is described as follows: Antimicrobial activity against Clostridium difficile C253g harboring GyrA Ala118Ser mutant gene selected after 8 ug/ml of moxifloxacin by agar dilution method.
Assay [33] has as its system Clostridioides difficile. The assay is described as follows: Antimicrobial activity against Clostridium difficile CD5A harboring GyrB Ser416Ala mutant gene selected after 4 ug/ml of levofloxacin by agar dilution method.
Assay [34] concerns Clostridioides difficile. The assay is described as follows: Antimicrobial activity against Clostridium difficile CD5c harboring GyrB Ser416Ala mutant gene selected after 2 ug/ml of moxifloxacin by agar dilution method.
The test system of assay [35] is Clostridioides difficile. Kind of assay: Antimicrobial activity against Clostridium difficile CD5i harboring GyrA Ala118Ser, Thr82Ala and GyrB Ser416Ala mutant genes selected after 8 ug/ml of moxifloxacin by agar dilution method.
The subject of assay [36] is Clostridioides difficile. Kind of assay: Antimicrobial activity against Clostridium difficile C253d selected after 4 ug/ml of moxifloxacin by agar dilution method.
Assay [37] deals with Clostridioides difficile. Kind of assay: Antimicrobial activity against Clostridium difficile A422C selected after 4 ug/ml of levofloxacin by agar dilution method.
The subject of assay [38] is Clostridioides difficile. Kind of assay: Antimicrobial activity against Clostridium difficile C253F selected after 8 ug/ml of levofloxacin by agar dilution method.
The subject of assay [39] is Clostridioides difficile. The assay is described as follows: Antimicrobial activity against Clostridium difficile CD5f harboring GyrB Ser416Ala mutant gene selected after 4 ug/ml of moxifloxacin by agar dilution method.
The test system of assay [40] is Clostridioides difficile. The assay is described as follows: Antimicrobial activity against Clostridium difficile A422g harboring GyrA Asp81Asn mutant gene selected after 8 ug/ml of moxifloxacin by agar dilution method.
Assay [41] deals with Clostridioides difficile. The assay is described as follows: Antimicrobial activity against Clostridium difficile CD5h harboring GyrA Ala118Ser, Thr82Ala and GyrB Ser416Ala mutant genes selected after 8 ug/ml of moxifloxacin by agar dilution method.

In brackets after ≈: the same amount, converted by molar mass.

As to `COc1c(N2CCNC(C)C2)c(F)cc2c(=O)c(C(=O)O)cn(C3CC3)c12` (stereo unspecified) [GATIFLOXACIN], the MIC in the assay with Clostridioides difficile [1] was not below 32 µg/mL; with Clostridioides difficile [2] it was 0.75 µg/mL; with Clostridioides difficile [3] it was 1.5 µg/mL; in the assay with Clostridioides difficile [4], 0.5 µg/mL; in the assay on Clostridioides difficile [5], 0.75 µg/mL; in the assay on Clostridioides difficile [6], 0.5 µg/mL. In addition, the MIC is 2 µg/mL in the assay on Clostridioides difficile [7]; 2 µg/mL in the assay on Clostridioides difficile [8]; 2 µg/mL in the assay on Clostridioides difficile [9]; 3 µg/mL with Clostridioides difficile [10]; 0.75 µg/mL (≈ 2 µM) in the assay with Clostridioides difficile [11]; not below 32 µg/mL with Clostridioides difficile [12]. Further, the MIC in the assay on Clostridioides difficile [13] is 8 µg/mL; in the assay on Clostridioides difficile [14], 0.75 µg/mL; in the assay with Clostridioides difficile [15] it was 0.75 µg/mL; in the assay with Clostridioides difficile [16] it was 1 µg/mL; in the assay on Clostridioides difficile [17], 1.5 µg/mL; in the assay with Clostridioides difficile [18], not below 32 µg/mL. The MIC with Clostridioides difficile [19] is 1.5 µg/mL; in the assay on Clostridioides difficile [20], 1 µg/mL; in the assay with Clostridioides difficile [21], not below 32 µg/mL; in the assay with Clostridioides difficile [22], not below 32 µg/mL; in the assay with Clostridioides difficile [23], 3 µg/mL.
Take `C[C@H]1COc2c(N3CCN(C)CC3)c(F)cc3c(=O)c(C(=O)O)cn1c23.C[C@H]1COc2c(N3CCN(C)CC3)c(F)cc3c(=O)c(C(=O)O)cn1c23.O` [LEVOFLOXACIN]: the MIC in the assay on Clostridioides difficile [24] is 64 µg/mL; in the assay with Clostridioides difficile [25] it was 8 µg/mL; in the assay with Clostridioides difficile [26], 64 µg/mL; with Clostridioides difficile [27], 1 µg/mL; with Clostridioides difficile [28], 4 µg/mL; in the assay with Clostridioides difficile [29], 64 µg/mL. Besides, the MIC in the assay on Clostridioides difficile [30] amounted to 64 µg/mL; with Clostridioides difficile [31], 1 µg/mL; in the assay on Clostridioides difficile [32], 64 µg/mL; in the assay on Clostridioides difficile [33], 1 µg/mL; in the assay with Clostridioides difficile [34] it was 2 µg/mL; in the assay with Clostridioides difficile [35] it was 64 µg/mL. Also, the MIC worked out at 4 µg/mL with Clostridioides difficile [36]; 1 µg/mL in the assay with Clostridioides difficile [37]; 2 µg/mL in the assay with Clostridioides difficile [38]; 2 µg/mL in the assay with Clostridioides difficile [39]; 64 µg/mL with Clostridioides difficile [40]; 64 µg/mL in the assay with Clostridioides difficile [41].

The MIC is the lowest concentration found to suppress growth.
